ChEMBL document CHEMBL1148102, “New chlorinated diphenyl ethers from an Aspergillus species” (J Nat Prod, 2002)
Values after ≈ are worked out from the molar mass of the structure shown. Active and inactive are the calls of the source. The calls are words filed in the database; no cut-off is given here.

How the values were obtained:
[1] = system: Escherichia coli; test: Antimicrobial activity against Escherichia coli at <200 ppm; format: functional, organism-based
[2] = target: T1, Endothelin-1 receptor (Rattus norvegicus, UniProt P26684); test: Displacement of endothelin-1 from ETA receptor in rat A10 cells; format: cell-based
T1 sequence (P26684 whole entry): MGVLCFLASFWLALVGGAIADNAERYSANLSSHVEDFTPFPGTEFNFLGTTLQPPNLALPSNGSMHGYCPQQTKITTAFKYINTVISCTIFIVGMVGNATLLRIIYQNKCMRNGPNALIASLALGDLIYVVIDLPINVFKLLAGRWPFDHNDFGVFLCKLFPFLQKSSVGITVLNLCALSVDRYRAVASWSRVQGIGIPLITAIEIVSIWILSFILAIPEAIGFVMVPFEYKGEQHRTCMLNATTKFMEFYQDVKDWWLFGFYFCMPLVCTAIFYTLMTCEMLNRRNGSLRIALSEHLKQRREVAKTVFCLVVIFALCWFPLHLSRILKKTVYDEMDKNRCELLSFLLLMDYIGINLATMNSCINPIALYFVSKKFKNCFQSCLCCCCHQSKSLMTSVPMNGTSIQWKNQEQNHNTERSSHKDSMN

[3] = system: Gaeumannomyces tritici; test: Antimicrobial activity against Gaeumannomyces graminis var. tritici at <200 ppm; format: functional, organism-based
In short: (§1)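 Antifungal test by the dialysis membrane overlay technique against the phytopathogenic fungus. Compounds were assessed at concentrations below 200 ppm.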

[4] = system: Rhizoctonia solani; test: Antimicrobial activity against Rhizoctonia solani at <200 ppm; format: functional, organism-based; in short: as §1
[5] = system: Caenorhabditis elegans; test: Antinematodal activity against Caenorhabditis elegans after 16 to 24 hrs; format: functional
In short: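 Model nematode C. elegans exposed to compounds in a bioassay. Lethality was scored over 16-24 h and reported as the concentration in ppm lethal to 90% (LD90) or 50% (LD50) of worms.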

| SMILES | Activity [1] | IC50 [2] [µM] | Activity [3] | Activity [4] | LD90 [5] [ppm] | LC50 ([5]; Caenorhabditis elegans, read-out: LD50 (the source's name)) [µg/mL] |
| --- | --- | --- | --- | --- | --- | --- |
| COC(=O)c1cc(O)cc(OC)c1Oc1cc(C)cc(O)c1C(=O)O [ASTERRIC ACID] | inactive | 10 | inactive | inactive | 50 |  |
| COC(=O)c1cc(O)cc(OC)c1Oc1cc(C)cc(O)c1C(=O)OC [METHYL ASTERRATE] | inactive |  | inactive | inactive | 75 |  |
| COC(=O)c1cc(O)cc(OC)c1Oc1cc(C)c(Cl)c(O)c1C(=O)OC [METHYL CHLOROASTERRATE] | inactive |  | inactive | inactive |  | 100 (≈ 252 µM) |
| COC(=O)c1cc(O)cc(OC)c1Oc1c(Cl)c(C)c(Cl)c(O)c1C(=O)OC [METYL DICHLOROASTERRATE] | inactive |  | inactive | inactive | 75 |  |
| COC(=O)c1cc(O)cc(OC)c1C(=O)c1c(O)cc(C)cc1O [SULOCHRIN] | inactive |  | inactive | inactive | 50 |  |
